The text below walks through data of PMC10975593 (ACS Omega, 2024).

Usually inhibition stands for the change of the read-out against control, counted positive when it falls. By zone of inhibition is commonly meant the size of the clear area around the sample on an inoculated plate. What is called IC50 is the concentration needed to halve the response being measured. One may read the %inhibition as the percentage by which the read-out fell short of the control.

The target of one experiment is PI3Kγ enzyme (Homo sapiens, UniProt P48736). The experiment is described as follows: Adapta universal kinase assay, anti-PI3Kγ activity. In kind it is biochemical. In a few lines:
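Adapta ADP-detection TR-FRET immunoassay with test compound at 100 μM. The kinase reaction runs 60 min. It is then stopped by a detection solution of EDTA, europium-labelled anti-ADP antibody and Alexa Fluor 647-labelled ADP tracer. ADP formed displaces the tracer and lowers the TR-FRET signal. ADP formation is calculated from the emission ratio.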

Experiment [1] concerns A549 cancer cell line. The experiment is described as follows: MTT assay. The experiment is classed as cell-based. The following applies: for inhibition at 100 µM / IC50: Homo sapiens, A549, 72 h; for inhibition at 100 µM: read-out: experimental % of inhibition on A549 cancer cell line. In outline:
(§1)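 A549 in DMEM and MCF-7 in RPMI, each with 10% heat-inactivated FBS, 1% penicillin/streptomycin and 2 mmol/L glutamine at 37 °C, 5% CO2. Seeded at 2000 (A549) or 10,000 (MCF-7) cells/well and attached 24 h. Then 72 h with test compound at varying concentrations. MTT (5 mg/mL stock) added for 4 h at 37 °C, formazan dissolved in DMSO, absorbance read at 450/540 nm. Triplicates in three separate experiments.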

The test system of another experiment is Staphylococcus aureus. The experiment is described as follows: Disc diffusion antimicrobial test. In kind it is cell-based. The following applies: 24 h; for zone of inhibition at 100 µg/mL: Staphylococcus aureus, read-out: zone of inhibition (diameter of inhibition). In a few lines:
(§2)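 Disc diffusion on nutrient agar, test compound at 100 μg/mL with DMSO as solvent. Plates incubated at 37 °C for 24 h after inoculation, then zone of inhibition measured and compared with standards. Controls were DMSO, amoxicillin, ciprofloxacin and tetracycline.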
In general terms: Agar diffusion results depend on both activity and mobility in agar.

The test system of the next experiment is Escherichia coli. The experiment is described as follows: Disc diffusion antimicrobial test. In kind it is cell-based. The settings on record: 24 h; for zone of inhibition at 100 µg/mL: Escherichia coli, read-out: zone of inhibition (diameter of inhibition). In outline: as §2
In the next experiment the test system is Fibro cell line. Put plainly: % inhibition on normal cell line. In kind it is cell-based. The following applies: for inhibition at 10 µM: read-out: %inhibition at 10 μM; for inhibition at 100 µM: read-out: %inhibition at 100 μM.
A further experiment has as its system MCF-7 cancer cell line. The experiment is described as follows: MTT assay. In kind it is cell-based. In a few lines:
as §1

For experiment [2], the system named is A549 cancer cell line. The settings on record: cited from earlier work.
The mark [3] stands for this setting: read-out: % of inhibition (mean) against PI3Kγ enzyme.
[4] abbreviates: read-out: % of inhibition against PI3Kγ enzyme, point 1.
[5] abbreviates: read-out: % of inhibition against PI3Kγ enzyme, point 2.

Where two headings read alike, the source gives them in different places.

Sequence of PI3Kγ enzyme (P48736 whole entry): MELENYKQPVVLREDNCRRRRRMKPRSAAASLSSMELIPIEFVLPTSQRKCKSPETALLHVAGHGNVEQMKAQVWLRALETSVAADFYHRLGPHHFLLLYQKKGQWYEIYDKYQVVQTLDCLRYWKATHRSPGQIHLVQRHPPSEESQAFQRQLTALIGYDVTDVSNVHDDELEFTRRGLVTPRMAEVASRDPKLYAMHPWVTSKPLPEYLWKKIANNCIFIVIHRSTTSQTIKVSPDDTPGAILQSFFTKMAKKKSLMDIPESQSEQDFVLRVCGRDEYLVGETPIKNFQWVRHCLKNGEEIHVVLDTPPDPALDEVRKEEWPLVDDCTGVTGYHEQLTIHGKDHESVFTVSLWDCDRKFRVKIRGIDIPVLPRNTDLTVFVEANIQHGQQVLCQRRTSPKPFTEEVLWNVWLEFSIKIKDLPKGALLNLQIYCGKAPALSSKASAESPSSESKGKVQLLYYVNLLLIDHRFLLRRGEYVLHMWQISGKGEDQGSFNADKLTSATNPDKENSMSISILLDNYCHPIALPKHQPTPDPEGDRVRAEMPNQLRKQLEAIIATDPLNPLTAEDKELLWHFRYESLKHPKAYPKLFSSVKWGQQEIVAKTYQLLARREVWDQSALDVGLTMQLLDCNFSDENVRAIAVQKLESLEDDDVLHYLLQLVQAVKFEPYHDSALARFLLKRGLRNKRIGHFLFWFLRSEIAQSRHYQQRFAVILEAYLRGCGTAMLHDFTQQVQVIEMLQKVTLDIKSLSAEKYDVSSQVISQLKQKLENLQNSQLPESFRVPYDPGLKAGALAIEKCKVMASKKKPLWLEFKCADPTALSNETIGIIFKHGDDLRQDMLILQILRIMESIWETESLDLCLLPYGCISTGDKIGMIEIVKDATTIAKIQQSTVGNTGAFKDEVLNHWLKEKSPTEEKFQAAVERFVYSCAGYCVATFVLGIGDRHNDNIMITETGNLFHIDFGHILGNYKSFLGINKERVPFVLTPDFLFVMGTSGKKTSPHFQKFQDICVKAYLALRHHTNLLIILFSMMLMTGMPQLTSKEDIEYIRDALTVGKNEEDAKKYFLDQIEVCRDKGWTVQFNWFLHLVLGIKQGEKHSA

For `N=C(N)NS(=O)(=O)c1ccc(NCC(=O)Nc2nc3ccccc3s2)cc1` [OMS7, N-(1,3-benzothiazol-2-yl)-2-[4-(carbamimidoylsulfamoyl)anilino]acetamide], the inhibition at 100 µM on PI3Kγ enzyme (setting [3]) was 25%; at PI3Kγ enzyme (setting [4]), 29%; at PI3Kγ enzyme (setting [5]) it was 22%; in the experiment with A549 cancer cell line [1], -3.59%; in the experiment with Fibro cell line, 16.4%. The zone of inhibition at 100 µg/mL with Staphylococcus aureus and in the experiment on Escherichia coli was 0 mm in each case. Besides, the inhibition at 10 µM in the experiment on Fibro cell line worked out at 1.88%.

For the molecule `O=C(CNc1ccc(F)cc1)Nc1nc2ccccc2s1` [OMS3, N-(1,3-benzothiazol-2-yl)-2-(4-fluoroanilino)acetamide], the inhibition at 100 µM on PI3Kγ enzyme (setting [3]) was determined as 24%; at PI3Kγ enzyme (setting [4]), 20%; at PI3Kγ enzyme (setting [5]), 28%; in the experiment with A549 cancer cell line [1], 2.8%; in the experiment on Fibro cell line, 63.8%. Also, the zone of inhibition at 100 µg/mL stood at 15 mm with Staphylococcus aureus and 0 mm in the experiment on Escherichia coli. In addition, the inhibition at 10 µM with Fibro cell line worked out at 10.3%.

As to `NS(=O)(=O)c1ccc(NCC(=O)Nc2nc3ccccc3s2)cc1` [OMS6, N-(1,3-benzothiazol-2-yl)-2-(4-sulfamoylanilino)acetamide], the inhibition at 100 µM at PI3Kγ enzyme (setting [3]) was determined as 13%; at PI3Kγ enzyme (setting [4]) it was 3%; on PI3Kγ enzyme (setting [5]) it was 22%; in the experiment on A549 cancer cell line [1], 39.6%; in the experiment on Fibro cell line, 62.7%. Further, the zone of inhibition at 100 µg/mL with Staphylococcus aureus and with Escherichia coli was 0 mm in each case. Moreover, the inhibition at 10 µM in the experiment on Fibro cell line is 1.52%.

In the case of `CN(C)C1CCN(C(=O)c2ccc(NC(=O)Nc3ccc(-c4nc(N5CCOCC5)nc(N5CCOCC5)n4)cc3)cc2)CC1` [Gedatolisib, reference compound], the IC50 with A549 cancer cell line [1] is 16.5 µM; with MCF-7 cancer cell line (Homo sapiens, MCF7, 72 h) it was 13.1 µM; in the experiment on A549 cancer cell line [2] (read-out: reported IC50) it was 9.05 µM.

In the case of `O=C(CN1CCN(c2ccccn2)CC1)Nc1nc2ccccc2s1` [OMS13, N-(1,3-benzothiazol-2-yl)-2-[4-(pyridin-2-yl)piperazin-1-yl]acetamide], the inhibition at 100 µM is 3% at PI3Kγ enzyme (setting [3]); -2% on PI3Kγ enzyme (setting [4]); 8% at PI3Kγ enzyme (setting [5]); 26.9% with A549 cancer cell line [1]; 13.8% with Fibro cell line. The zone of inhibition at 100 µg/mL in the experiment with Staphylococcus aureus and with Escherichia coli was 0 mm each time. For the same molecule, in the experiment on Fibro cell line, the inhibition at 10 µM worked out at 21.1%.

With `O=C(CN1CCOCC1)Nc1nc2ccccc2s1` [OMS9, N-(1,3-benzothiazol-2-yl)-2-(morpholin-4-yl)acetamide], the inhibition at 100 µM at PI3Kγ enzyme (setting [3]) came out at 2%; on PI3Kγ enzyme (setting [4]), 0%; on PI3Kγ enzyme (setting [5]), 3%; in the experiment on A549 cancer cell line [1], 17.2%; in the experiment on Fibro cell line, 3.11%. Besides, the zone of inhibition at 100 µg/mL in the experiment with Staphylococcus aureus and in the experiment with Escherichia coli was 0 mm each time. The inhibition at 10 µM in the experiment on Fibro cell line was 11.8%.

With `O=C(CN1CCN(c2ccc([N+](=O)[O-])cc2)CC1)Nc1nc2ccccc2s1` [OMS11, N-(1,3-benzothiazol-2-yl)-2-[4-(4-nitrophenyl)piperazin-1-yl]acetamide], the inhibition at 100 µM on PI3Kγ enzyme (setting [3]) was determined as 3%; at PI3Kγ enzyme (setting [4]), 6%; at PI3Kγ enzyme (setting [5]), 0%; in the experiment on A549 cancer cell line [1], 22%; with Fibro cell line, 19.2%. Moreover, the zone of inhibition at 100 µg/mL in the experiment with Staphylococcus aureus and in the experiment with Escherichia coli was 0 mm each time. The inhibition at 10 µM in the experiment on Fibro cell line was found to be 21.3%.

As for “N-(benzo[d]thiazol-2-yl)-2-(4-(2-oxo-2-(piperazin-1-yl)ethyl)piperazin-1-yl)acetamide [OMS15]”, at PI3Kγ enzyme (100 μM), the “% of inhibition against PI3Kγ enzyme, point 1” value stood at 0% and the “% of inhibition against PI3Kγ enzyme, point 2” value is 0%. Also, the “% of inhibition (mean) against PI3Kγ enzyme” value at PI3Kγ enzyme (100 μM, mean of 2 trials) turned out to be 0%. Moreover, the “experimental % of inhibition on A549 cancer cell line” value in the experiment with A549 cancer cell line [1] (100 μM, 72 h, MTT) was determined as 56.69%. The “experimental % of inhibition on MCF-7 cancer cell line” value with MCF-7 cancer cell line (100 μM, 72 h, MTT) is recorded as “–23.63%”. In the experiment on Staphylococcus aureus (disc diffusion, 100 μg/mL, S. aureus), the “zone of inhibition (diameter of inhibition)” value was determined as 0 mm. Besides, the “zone of inhibition (diameter of inhibition)” value in the experiment with Escherichia coli (disc diffusion, 100 μg/mL, E. coli) is 0 mm. The “%inhibition at 10 μM” value with Fibro cell line (Fibro cell line (normal), 10 μM) worked out at 34.8%. The “%inhibition at 100 μM” value with Fibro cell line (Fibro cell line (normal), 100 μM) is recorded as 70%.

With `CNC(=O)c1cc(Oc2ccc(NC(=O)Nc3ccc(Cl)c(C(F)(F)F)c3)cc2)ccn1` [Sorafenib, reference compound], in the experiment with Fibro cell line, the inhibition at 10 µM turned out to be 10.7% and the inhibition at 100 µM is 26.3%.

`CC1(C)S[C@@H]2[C@H](NC(=O)[C@H](N)c3ccc(O)cc3)C(=O)N2[C@H]1C(=O)O` [Amoxicillin, reference compound]: in the experiment on Staphylococcus aureus, the zone of inhibition at 100 µg/mL was 22 mm.

For `COc1cccc2c1C(=O)c1c(O)c3c(c(O)c1C2=O)C[C@@](O)(C(=O)CO)C[C@@H]3O[C@H]1C[C@H](N)[C@H](O)[C@H](C)O1` [Doxorubicin, reference compound], the IC50 with A549 cancer cell line [1] is 16.6 µM; in the experiment with A549 cancer cell line [2] (read-out: reported IC50 against A549), 0.071 µM. Besides, the inhibition at 100 µM with A549 cancer cell line [1] worked out at 82.2%.

On to `O=C(CNc1ccc(S(=O)(=O)Nc2ccccn2)cc1)Nc1nc2ccccc2s1` [OMS8, N-(1,3-benzothiazol-2-yl)-2-{4-[(pyridine-2-yl)sulfamoyl]anilino}acetamide], for which the inhibition at 100 µM is 0% at PI3Kγ enzyme (setting [3]); 0% on PI3Kγ enzyme (setting [4]); 0% at PI3Kγ enzyme (setting [5]); 11.2% in the experiment with A549 cancer cell line [1]; 43.3% with Fibro cell line. Moreover, the zone of inhibition at 100 µg/mL with Staphylococcus aureus and in the experiment with Escherichia coli was 0 mm in each case. In addition, the inhibition at 10 µM in the experiment on Fibro cell line worked out at 8.62%.

For `O=C(CNc1ccc(I)cc1)Nc1nc2ccccc2s1` [OMS4, N-(1,3-benzothiazol-2-yl)-2-(4-iodoanilino)acetamide], the inhibition at 100 µM at PI3Kγ enzyme (setting [3]) was 0%; at PI3Kγ enzyme (setting [4]), 0%; on PI3Kγ enzyme (setting [5]), 0%; in the experiment on A549 cancer cell line [1], -2.32%; with Fibro cell line, 27.6%. In addition, the results for the zone of inhibition at 100 µg/mL in the experiment with Staphylococcus aureus and with Escherichia coli were 10 mm and 0 mm, respectively. Further, the inhibition at 10 µM with Fibro cell line was found to be 1.32%.

Take `O=C(CN1CCN(c2cccc(O)c2)CC1)Nc1nc2ccccc2s1` [OMS10, N-(1,3-benzothiazol-2-yl)-2-[4-(3-hydroxyphenyl)piperazin-1-yl]acetamide]: the inhibition at 100 µM came out at 2% on PI3Kγ enzyme (setting [3]); 3% at PI3Kγ enzyme (setting [4]); 0% at PI3Kγ enzyme (setting [5]); 38.1% with A549 cancer cell line [1]; 44.1% with Fibro cell line. The zone of inhibition at 100 µg/mL in the experiment on Staphylococcus aureus stood at 11 mm; in the experiment with Escherichia coli it was 0 mm. Further, in the experiment with Fibro cell line, the inhibition at 10 µM came to 15.9%.

Regarding `O=C(CN1CCN(CC(=O)Nc2nc3ccccc3s2)CC1)Nc1nc2ccccc2s1` [OMS16, 2,2′-(piperazine-1,4-diyl)bis(N-(benzo[d]thiazol-2-yl)acetamide)], the inhibition at 100 µM was 1% on PI3Kγ enzyme (setting [3]); 2% at PI3Kγ enzyme (setting [4]); 0% on PI3Kγ enzyme (setting [5]); 56.6% in the experiment on A549 cancer cell line [1]; 70.1% in the experiment with Fibro cell line. In addition, the zone of inhibition at 100 µg/mL in the experiment with Staphylococcus aureus and in the experiment on Escherichia coli was 0 mm in each case. Also, the inhibition at 10 µM in the experiment on Fibro cell line is 53.8%.

Take `O=C(CNC1CCCCC1)Nc1nc2ccccc2s1` [OMS1, N-(1,3-benzothiazol-2-yl)-2-(cyclohexylamino)acetamide]: the inhibition at 100 µM is 47% on PI3Kγ enzyme (setting [3]); 54% at PI3Kγ enzyme (setting [4]); 40% at PI3Kγ enzyme (setting [5]); 1.72% in the experiment on A549 cancer cell line [1]; 13% in the experiment with Fibro cell line. The results for the zone of inhibition at 100 µg/mL with Staphylococcus aureus and with Escherichia coli were 22 mm and 0 mm, respectively. The inhibition at 10 µM with Fibro cell line was found to be 0.85%.

With `O=C(CN1CCN(c2ccccc2O)CC1)Nc1nc2ccccc2s1` [OMS12, N-(1,3-benzothiazol-2-yl)-2-[4-(2-hydroxyphenyl)piperazin-1-yl]acetamide], the inhibition at 100 µM stood at 16% on PI3Kγ enzyme (setting [3]); 28% at PI3Kγ enzyme (setting [4]); 4% at PI3Kγ enzyme (setting [5]); 48.5% in the experiment on A549 cancer cell line [1]; 22.2% with Fibro cell line. Besides, the figures for the zone of inhibition at 100 µg/mL in the experiment with Staphylococcus aureus and in the experiment on Escherichia coli were 20 mm and 0 mm, respectively. The inhibition at 10 µM in the experiment on Fibro cell line worked out at 24.3%.
